One assay relates to Serratia marcescens. The experiment in a line: In vitro minimum inhibitory concentration for Serratia marcescens (ATCC-27117) by agar dilution method. The class given is functional. The following applies: Serratia marcescens; read-out: MIC. In outline:
(§1)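 Two-fold serial dilutions of each compound dispersed in Mueller-Hinton agar; plates spot-inoculated with 2 μL of standard test strain at 10^7 CFU/mL, incubated 37 °C for 20 h; MIC read as lowest concentration inhibiting growth.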
(In general: In agar dilution the substance is mixed into plates at graded concentrations.)

Assay [1] relates to Pseudomonas aeruginosa. The experiment in a line: In vitro minimum inhibitory concentration for Pseudomonas aeruginosa (ATCC-27853) by agar dilution method. The following applies: Pseudomonas aeruginosa; read-out: MIC. It counts as functional. The procedure, abridged:
as §1

Assay [2] relates to Staphylococcus aureus. The experiment in a line: In vitro minimum inhibitory concentration for Staphylococcus aureus (ATCC 6538p) by agar dilution method. Conditions: Staphylococcus aureus, ATCC 6538p; read-out: MIC. The class given is functional. In outline: as §1
The next assay has as its system Enterobacter cloacae. The experiment in a line: In vitro minimum inhibitory concentration for Enterobacter cloacae (ATCC-27508) by agar dilution method. Conditions: Enterobacter cloacae; read-out: MIC. It counts as functional. In outline: as §1
A further assay relates to Klebsiella pneumoniae. The experiment in a line: In vitro minimum inhibitory concentration for Klebsiella pneumoniae (ATCC-10031) by agar dilution method. The class given is functional. The following applies: Klebsiella pneumoniae; read-out: MIC.
A further assay concerns Escherichia coli. The experiment in a line: In vitro minimum inhibitory concentration for Escherichia coli (ATCC-10536) by agar dilution method. It counts as functional. The following applies: Escherichia coli; read-out: MIC. The procedure, abridged: as §1
The next assay has as its system Proteus vulgaris. The experiment in a line: In vitro minimum inhibitory concentration for Proteus vulgaris (ATCC-6059) by agar dilution method. The following applies: Proteus vulgaris; read-out: MIC. It counts as functional. In outline: as §1
The subject of assay [3] is Staphylococcus epidermidis. The experiment in a line: In vitro minimum inhibitory concentration for Staphylococcus epidermidis (ATCC-12228) by agar dilution method. It counts as functional. The following applies: Staphylococcus epidermidis; read-out: MIC. In outline:
as §1

In another assay the test system is Salmonella typhimurium. The experiment in a line: In vitro minimum inhibitory concentration for Salmonella Typhimurium (ATCC-14028) by agar dilution method. The class given is functional, Salmonella enterica subsp. enterica serovar Typhimurium. Conditions: Salmonella enterica; read-out: MIC. The procedure, abridged: as §1
The next assay has as its system Citrobacter freundii. The experiment in a line: In vitro minimum inhibitory concentration for Citrobacter freundii (ATCC-8090) by agar dilution method. It counts as functional. The following applies: Citrobacter freundii; read-out: MIC. In outline:
as §1

For assay [4], the system named is Pseudomonas aeruginosa. The experiment in a line: In vitro minimum inhibitory concentration for Pseudomonas aeruginosa (ATCC 10145) by agar dilution method. The class given is functional. The procedure, abridged:
as §1

Another assay concerns Klebsiella aerogenes. The experiment in a line: In vitro minimum inhibitory concentration for Enterobacter aerogenes (ATCC-29751) by agar dilution method. The class given is functional. Conditions: Klebsiella aerogenes; read-out: MIC. In outline: as §1
For assay [5], the system named is Staphylococcus aureus. The experiment in a line: In vitro minimum inhibitory concentration for Staphylococcus aureus (ATCC 6538p) by agar dilution method.

In brackets after ≈: the same amount, converted by molar mass. Some results are limits rather than exact numbers.

Take `CC(C)(O/N=C(\C(=O)NC1C(=O)N2C(C(=O)O)=C(CSc3nccc(O)n3)CSC12)c1cnc(N)s1)C(=O)O` (centres undefined): the MIC with Serratia marcescens is 16 µg/mL (≈ 26.9 µM); in the assay on Pseudomonas aeruginosa [1] it was greater than 128 µg/mL; in the assay on Staphylococcus aureus [2], greater than 128 µg/mL; in the assay on Enterobacter cloacae, 4 µg/mL (≈ 6.72 µM); with Klebsiella pneumoniae, 8 µg/mL (≈ 13.4 µM); with Escherichia coli, 8 µg/mL (≈ 13.4 µM). The MIC with Proteus vulgaris is 2 µg/mL (≈ 3.36 µM); in assay [3], greater than 128 µg/mL; in the assay with Salmonella typhimurium, 64 µg/mL (≈ 107 µM); with Citrobacter freundii it was 8 µg/mL (≈ 13.4 µM); in the assay on Pseudomonas aeruginosa [4] it was greater than 128 µg/mL; in the assay on Klebsiella aerogenes, 32 µg/mL (≈ 53.7 µM).

Consider `CC(C)(O/N=C(\C(=O)NC1C(=O)N2C(C(=O)O)=C(CSc3ncccn3)CSC12)c1cnc(N)s1)C(=O)O` (centres undefined), for which the MIC was found to be 2 µg/mL (≈ 3.45 µM) in the assay with Serratia marcescens; 16 µg/mL (≈ 27.6 µM) in the assay with Pseudomonas aeruginosa [1]; 16 µg/mL (≈ 27.6 µM) in the assay on Staphylococcus aureus [2]; 0.5 µg/mL (≈ 0.863 µM) with Enterobacter cloacae; 0.5 µg/mL (≈ 0.863 µM) in the assay on Klebsiella pneumoniae; 1 µg/mL (≈ 1.73 µM) in the assay on Escherichia coli. The MIC in the assay on Proteus vulgaris turned out to be 0.063 µg/mL (≈ 0.109 µM); in [3], 8 µg/mL (≈ 13.8 µM); in the assay on Salmonella typhimurium it was 2 µg/mL (≈ 3.45 µM); in the assay on Citrobacter freundii, 1 µg/mL (≈ 1.73 µM); with Pseudomonas aeruginosa [4], 32 µg/mL (≈ 55.2 µM); in the assay with Klebsiella aerogenes, 16 µg/mL (≈ 27.6 µM).

As to `CCC[n+]1c(N)cc(N)nc1SCC1=C(C(=O)[O-])N2C(=O)C(NC(=O)/C(=N\OC(C)(C)C(=O)O)c3cnc(N)s3)C2SC1` (centres undefined), the minimal inhibitory concentration (MIC) in the assay with Serratia marcescens is 0.25 µg/mL (≈ 0.384 µM); against Staphylococcus aureus [5], 2 µg/mL (≈ 3.07 µM); in the assay with Pseudomonas aeruginosa [1], 2 µg/mL (≈ 3.07 µM); in the assay with Enterobacter cloacae, 0.03 µg/mL (≈ 0.046 µM); in the assay with Klebsiella pneumoniae, 0.13 µg/mL (≈ 0.199 µM); with Escherichia coli it was 0.13 µg/mL (≈ 0.199 µM). Further, the MIC with Proteus vulgaris was found to be 0.06 µg/mL (≈ 0.0921 µM); in assay [3] it was 2 µg/mL (≈ 3.07 µM); in the assay with Salmonella typhimurium, 0.25 µg/mL (≈ 0.384 µM); with Citrobacter freundii it was 0.25 µg/mL (≈ 0.384 µM); with Pseudomonas aeruginosa [4], 4 µg/mL (≈ 6.14 µM); with Klebsiella aerogenes, 2 µg/mL (≈ 3.07 µM).

In the case of `CNc1cc2n(C)cc[n+]2c(SCC2=C(C(=O)[O-])N3C(=O)C(NC(=O)/C(=N\OC(C)(C)C(=O)O)c4cnc(N)s4)C3SC2)n1` (centres undefined), the MIC with Serratia marcescens amounted to 0.5 µg/mL (≈ 0.756 µM); in the assay with Pseudomonas aeruginosa [1] it was 4 µg/mL (≈ 6.04 µM); in the assay on Staphylococcus aureus [2] it was 8 µg/mL (≈ 12.1 µM); with Enterobacter cloacae, 0.03 µg/mL (≈ 0.0453 µM); in the assay on Klebsiella pneumoniae, 0.25 µg/mL (≈ 0.378 µM); with Escherichia coli it was 0.13 µg/mL (≈ 0.196 µM). The MIC in the assay on Proteus vulgaris amounted to 0.13 µg/mL (≈ 0.196 µM); in assay [3], 4 µg/mL (≈ 6.04 µM); in the assay on Salmonella typhimurium it was 0.5 µg/mL (≈ 0.756 µM); in the assay with Citrobacter freundii, 0.13 µg/mL (≈ 0.196 µM); against Pseudomonas aeruginosa [4], 8 µg/mL (≈ 12.1 µM); with Klebsiella aerogenes, 4 µg/mL (≈ 6.04 µM).

With `Cc1c(N)nc(SCC2=C(C(=O)[O-])N3C(=O)C(NC(=O)/C(=N\OC(C)(C)C(=O)O)c4cnc(N)s4)C3SC2)[n+]2nc(C)n(C)c12` (centres undefined), the MIC stood at 0.5 µg/mL (≈ 0.739 µM) in the assay on Serratia marcescens; 4 µg/mL (≈ 5.91 µM) in the assay on Pseudomonas aeruginosa [1]; 8 µg/mL (≈ 11.8 µM) in the assay with Staphylococcus aureus [2]; 0.03 µg/mL (≈ 0.0443 µM) with Enterobacter cloacae; 0.13 µg/mL (≈ 0.192 µM) in the assay on Klebsiella pneumoniae; 0.25 µg/mL (≈ 0.369 µM) in the assay on Escherichia coli. Moreover, the MIC amounted to 0.13 µg/mL (≈ 0.192 µM) in the assay on Proteus vulgaris; 2 µg/mL (≈ 2.96 µM) in assay [3]; 0.25 µg/mL (≈ 0.369 µM) with Salmonella typhimurium; 0.13 µg/mL (≈ 0.192 µM) with Citrobacter freundii; 8 µg/mL (≈ 11.8 µM) against Pseudomonas aeruginosa [4]; 1 µg/mL (≈ 1.48 µM) with Klebsiella aerogenes.

Take `CN(C)c1cc2n(C)cc[n+]2c(SCC2=C(C(=O)[O-])N3C(=O)C(NC(=O)/C(=N\OC(C)(C)C(=O)O)c4cnc(N)s4)C3SC2)n1` (centres undefined): the MIC came out at 0.5 µg/mL (≈ 0.74 µM) in the assay on Serratia marcescens; 4 µg/mL (≈ 5.92 µM) with Pseudomonas aeruginosa [1]; 2 µg/mL (≈ 2.96 µM) with Staphylococcus aureus [2]; 0.06 µg/mL (≈ 0.0888 µM) in the assay on Enterobacter cloacae; 0.13 µg/mL (≈ 0.192 µM) in the assay with Klebsiella pneumoniae; 0.13 µg/mL (≈ 0.192 µM) in the assay with Escherichia coli. The MIC was determined as 0.25 µg/mL (≈ 0.37 µM) with Proteus vulgaris; 1 µg/mL (≈ 1.48 µM) in assay [3]; 0.5 µg/mL (≈ 0.74 µM) with Salmonella typhimurium; 0.25 µg/mL (≈ 0.37 µM) in the assay on Citrobacter freundii; 8 µg/mL (≈ 11.8 µM) with Pseudomonas aeruginosa [4]; 4 µg/mL (≈ 5.92 µM) in the assay with Klebsiella aerogenes.

Turning to `CC(C)(O/N=C(\C(=O)NC1C(=O)N2C(C(=O)[O-])=C(CSc3nc(N)cc(N)[n+]3-c3ccc(Cl)cc3)CSC12)c1cnc(N)s1)C(=O)O` (centres undefined), the MIC in the assay on Serratia marcescens worked out at 1 µg/mL (≈ 1.39 µM); in the assay with Pseudomonas aeruginosa [1], 2 µg/mL (≈ 2.78 µM); in the assay on Staphylococcus aureus [2], 4 µg/mL (≈ 5.55 µM); in the assay on Enterobacter cloacae it was 0.13 µg/mL (≈ 0.181 µM); in the assay on Klebsiella pneumoniae, 0.13 µg/mL (≈ 0.181 µM); in the assay on Escherichia coli, 0.25 µg/mL (≈ 0.347 µM). Further, the MIC in the assay with Proteus vulgaris was 0.25 µg/mL (≈ 0.347 µM); in assay [3] it was 2 µg/mL (≈ 2.78 µM); in the assay with Salmonella typhimurium, 0.5 µg/mL (≈ 0.694 µM); in the assay on Citrobacter freundii it was 0.25 µg/mL (≈ 0.347 µM); in the assay with Pseudomonas aeruginosa [4] it was 4 µg/mL (≈ 5.55 µM); with Klebsiella aerogenes, 1 µg/mL (≈ 1.39 µM).

What is called MIC is the lowest concentration that inhibits growth of the organism.
